# The source made the active and inactive calls. No cut-off for these calls is given here.
# Legend:
# [1] = target: Genome polyprotein (West Nile virus) (UniProt P06935); test: Inhibition of WNV NS2B-NS3 protease expressed in Escherichia coli BL21 lambda (DE3) cells using Abz-Gly-Leu-Lys-Arg-Gly-Gly-3-(NO2)Tyr as substrate at 50 uM preincubated for 15 mins followed by substrate addition measured for 15 mins by FRET assay relative to control
# dengue virus type 2 [2] = test: Inhibition of DENV serotype 2 NS2B-NS3 protease expressed in Escherichia coli BL21 lambda (DE3) cells using Abz-Nle-Lys-Arg-Arg-Ser-3-(NO2)Tyr as substrate at 50 uM preincubated for 15 mins followed by substrate addition measured for 15 mins by FRET assay relative to control
# dengue virus type 2 [3] = test: Inhibition of DENV serotype 2 NS2B-NS3 protease expressed in Escherichia coli BL21 lambda (DE3) cells by HPLC-based assay
# [4] = Inhibition of DENV serotype 2 NS2B-NS3 protease expressed in Escherichia coli BL21 lambda (DE3) cells using Abz-Nle-Lys-Arg-Arg-Ser-3-(NO2)Tyr as substrate preincubated for 15 mins followed by substrate addition measured for 15 mins by FRET assay; design: species or system dengue virus type 2
# Method in brief: (§1)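 IC50 by FRET assay at substrate 50 μM; DENV protease at 100 nM, WNV protease at 150 nM. Measured in triplicate.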
# Genome polyprotein [5] = target: T1, Genome polyprotein (West Nile virus, UniProt P06935); test: Inhibition of WNV NS2B-NS3 protease expressed in Escherichia coli BL21 lambda (DE3) cells using Abz-Gly-Leu-Lys-Arg-Gly-Gly-3-(NO2)Tyr as substrate preincubated for 15 mins followed by substrate addition measured for 15 mins by FRET assay; method in brief: as §1
# T1 sequence (P06935 1371-1501 limits assumed): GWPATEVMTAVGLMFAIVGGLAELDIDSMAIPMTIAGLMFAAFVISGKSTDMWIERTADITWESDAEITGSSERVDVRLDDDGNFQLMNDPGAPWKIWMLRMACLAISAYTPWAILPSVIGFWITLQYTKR
# T1 sequence (P06935 1502-2120 limits assumed): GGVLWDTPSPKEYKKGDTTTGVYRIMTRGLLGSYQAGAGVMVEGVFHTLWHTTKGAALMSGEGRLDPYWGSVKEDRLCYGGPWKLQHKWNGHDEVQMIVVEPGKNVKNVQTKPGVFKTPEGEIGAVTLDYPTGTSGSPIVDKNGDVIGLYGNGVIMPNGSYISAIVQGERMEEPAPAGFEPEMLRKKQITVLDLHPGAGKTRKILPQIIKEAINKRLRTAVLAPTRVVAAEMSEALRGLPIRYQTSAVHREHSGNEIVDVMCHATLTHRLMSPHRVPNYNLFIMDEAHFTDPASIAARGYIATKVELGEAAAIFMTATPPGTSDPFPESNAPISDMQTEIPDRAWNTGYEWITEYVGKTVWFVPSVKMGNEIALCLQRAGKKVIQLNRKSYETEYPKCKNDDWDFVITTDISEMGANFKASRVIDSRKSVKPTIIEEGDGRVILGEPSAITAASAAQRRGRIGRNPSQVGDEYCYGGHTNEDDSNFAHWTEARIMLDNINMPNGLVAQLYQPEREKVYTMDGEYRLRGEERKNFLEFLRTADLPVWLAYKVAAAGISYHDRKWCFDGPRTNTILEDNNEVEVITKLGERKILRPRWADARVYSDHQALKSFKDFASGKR
# [6] = target: Prothrombin (Homo sapiens) (UniProt P00734); test: Inhibition of thrombin (unknown origin) using Boc-Val-Pro-Arg-AMC as substrate at 25 uM preincubated for 15 mins followed by substrate addition measured for 10 mins by FRET assay relative to control
# [7] = target: Genome polyprotein (West Nile virus) (UniProt P06935); test: Competitive inhibition of WNV NS2B-NS3 protease expressed in Escherichia coli BL21 lambda (DE3) cells using Abz-Gly-Leu-Lys-Arg-Gly-Gly-3-(NO2)Tyr as substrate at 0.5 to 6 uM preincubated for 15 mins followed by substrate addition measured for 15 mins by Cheng-Prusoff plot analysis
# Method in brief: (§2)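 WNV protease, FRET read-out. Substrate at 50, 100, 150, 200 μM; inhibitor at 0, 0.5, 1, 2, 3, 4, 5, 6 μM; triplicates repeated three times, 12 outliers of 288 values excluded. Ki taken from the Cheng-Prusoff plot (Y-intercept of IC50 vs substrate) or the Dixon plot (mean of line intersections).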
# Genome polyprotein [8] = target: T1, Genome polyprotein; test: Inhibition of WNV NS2B-NS3 protease expressed in Escherichia coli BL21 lambda (DE3) cells using Abz-Gly-Leu-Lys-Arg-Gly-Gly-3-(NO2)Tyr as substrate preincubated for 15 mins followed by substrate addition measured for 15 mins by Dixon plot analysis; method in brief: as §2
# Genome polyprotein [9] = target: T1, Genome polyprotein; test: Competitive inhibition of WNV NS2B-NS3 protease expressed in Escherichia coli BL21 lambda (DE3) cells using Abz-Gly-Leu-Lys-Arg-Gly-Gly-3-(NO2)Tyr as substrate preincubated for 15 mins followed by substrate addition measured for 15 mins by Cheng-Prusoff plot analysis; method in brief: as §2
# dengue virus type 2 [10] = test: Competitive inhibition of DENV serotype 2 NS2B-NS3 protease expressed in Escherichia coli BL21 lambda (DE3) cells using Abz-Nle-Lys-Arg-Arg-Ser-3-(NO2)Tyr as substrate at 0.25 to 3 uM preincubated for 15 mins followed by substrate addition measured for 15 mins by Cornish-Bowden plot analysis
# Method in brief: (§3)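 DENV serotype 2 protease, FRET read-out. Substrate at 50, 100, 150, 200 μM; inhibitor at 0, 0.25, 0.5, 1, 1.5, 2, 2.5, 3 μM; triplicates, two outliers of 96 values excluded. Ki taken from the Cheng-Prusoff plot (IC50 vs substrate, Y-intercept), the Dixon plot (mean of line intersections), or the Cornish-Bowden plot.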
# [11] = Competitive inhibition of DENV serotype 2 NS2B-NS3 protease expressed in Escherichia coli BL21 lambda (DE3) cells using Abz-Nle-Lys-Arg-Arg-Ser-3-(NO2)Tyr as substrate preincubated for 15 mins followed by substrate addition measured for 15 mins by Cheng-Prusoff plot analysis; design: species or system dengue virus type 2; method in brief: as §3
# dengue virus type 2 [12] = test: Binding affinity to DENV serotype 2 NS2B-NS3 protease expressed in Escherichia coli BL21 lambda (DE3) cells by fluorescence quenching assay in absence of DENV protease inhibitor aprotinin
# Method in brief: (§4)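 DENV protease held at 1 μM, aprotinin at 10 μM, inhibitor at 0, 0.5, 1, 2, 5, 10, 20, 30, 40, 48 μM. Read-out is the intrinsic Trp50 fluorescence of the protease, measured with and without aprotinin. Readings with aprotinin corrected for aprotinin's own fluorescence.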
# [13] = Inhibition of DENV serotype 2 NS2B-NS3 protease expressed in Escherichia coli BL21 lambda (DE3) cells using Abz-Nle-Lys-Arg-Arg-Ser-3-(NO2)Tyr as substrate preincubated for 15 mins followed by substrate addition measured for 15 mins by Dixon plot analysis; design: species or system dengue virus type 2; method in brief: as §3
# dengue virus type 2 [14] = test: Binding affinity to DENV serotype 2 NS2B-NS3 protease expressed in Escherichia coli BL21 lambda (DE3) cells at 0.5 to 48 uM by fluorescence quenching assay in presence of DENV protease inhibitor aprotinin; method in brief: as §4
# Genome polyprotein (West Nile virus), sequence (P06935 whole entry): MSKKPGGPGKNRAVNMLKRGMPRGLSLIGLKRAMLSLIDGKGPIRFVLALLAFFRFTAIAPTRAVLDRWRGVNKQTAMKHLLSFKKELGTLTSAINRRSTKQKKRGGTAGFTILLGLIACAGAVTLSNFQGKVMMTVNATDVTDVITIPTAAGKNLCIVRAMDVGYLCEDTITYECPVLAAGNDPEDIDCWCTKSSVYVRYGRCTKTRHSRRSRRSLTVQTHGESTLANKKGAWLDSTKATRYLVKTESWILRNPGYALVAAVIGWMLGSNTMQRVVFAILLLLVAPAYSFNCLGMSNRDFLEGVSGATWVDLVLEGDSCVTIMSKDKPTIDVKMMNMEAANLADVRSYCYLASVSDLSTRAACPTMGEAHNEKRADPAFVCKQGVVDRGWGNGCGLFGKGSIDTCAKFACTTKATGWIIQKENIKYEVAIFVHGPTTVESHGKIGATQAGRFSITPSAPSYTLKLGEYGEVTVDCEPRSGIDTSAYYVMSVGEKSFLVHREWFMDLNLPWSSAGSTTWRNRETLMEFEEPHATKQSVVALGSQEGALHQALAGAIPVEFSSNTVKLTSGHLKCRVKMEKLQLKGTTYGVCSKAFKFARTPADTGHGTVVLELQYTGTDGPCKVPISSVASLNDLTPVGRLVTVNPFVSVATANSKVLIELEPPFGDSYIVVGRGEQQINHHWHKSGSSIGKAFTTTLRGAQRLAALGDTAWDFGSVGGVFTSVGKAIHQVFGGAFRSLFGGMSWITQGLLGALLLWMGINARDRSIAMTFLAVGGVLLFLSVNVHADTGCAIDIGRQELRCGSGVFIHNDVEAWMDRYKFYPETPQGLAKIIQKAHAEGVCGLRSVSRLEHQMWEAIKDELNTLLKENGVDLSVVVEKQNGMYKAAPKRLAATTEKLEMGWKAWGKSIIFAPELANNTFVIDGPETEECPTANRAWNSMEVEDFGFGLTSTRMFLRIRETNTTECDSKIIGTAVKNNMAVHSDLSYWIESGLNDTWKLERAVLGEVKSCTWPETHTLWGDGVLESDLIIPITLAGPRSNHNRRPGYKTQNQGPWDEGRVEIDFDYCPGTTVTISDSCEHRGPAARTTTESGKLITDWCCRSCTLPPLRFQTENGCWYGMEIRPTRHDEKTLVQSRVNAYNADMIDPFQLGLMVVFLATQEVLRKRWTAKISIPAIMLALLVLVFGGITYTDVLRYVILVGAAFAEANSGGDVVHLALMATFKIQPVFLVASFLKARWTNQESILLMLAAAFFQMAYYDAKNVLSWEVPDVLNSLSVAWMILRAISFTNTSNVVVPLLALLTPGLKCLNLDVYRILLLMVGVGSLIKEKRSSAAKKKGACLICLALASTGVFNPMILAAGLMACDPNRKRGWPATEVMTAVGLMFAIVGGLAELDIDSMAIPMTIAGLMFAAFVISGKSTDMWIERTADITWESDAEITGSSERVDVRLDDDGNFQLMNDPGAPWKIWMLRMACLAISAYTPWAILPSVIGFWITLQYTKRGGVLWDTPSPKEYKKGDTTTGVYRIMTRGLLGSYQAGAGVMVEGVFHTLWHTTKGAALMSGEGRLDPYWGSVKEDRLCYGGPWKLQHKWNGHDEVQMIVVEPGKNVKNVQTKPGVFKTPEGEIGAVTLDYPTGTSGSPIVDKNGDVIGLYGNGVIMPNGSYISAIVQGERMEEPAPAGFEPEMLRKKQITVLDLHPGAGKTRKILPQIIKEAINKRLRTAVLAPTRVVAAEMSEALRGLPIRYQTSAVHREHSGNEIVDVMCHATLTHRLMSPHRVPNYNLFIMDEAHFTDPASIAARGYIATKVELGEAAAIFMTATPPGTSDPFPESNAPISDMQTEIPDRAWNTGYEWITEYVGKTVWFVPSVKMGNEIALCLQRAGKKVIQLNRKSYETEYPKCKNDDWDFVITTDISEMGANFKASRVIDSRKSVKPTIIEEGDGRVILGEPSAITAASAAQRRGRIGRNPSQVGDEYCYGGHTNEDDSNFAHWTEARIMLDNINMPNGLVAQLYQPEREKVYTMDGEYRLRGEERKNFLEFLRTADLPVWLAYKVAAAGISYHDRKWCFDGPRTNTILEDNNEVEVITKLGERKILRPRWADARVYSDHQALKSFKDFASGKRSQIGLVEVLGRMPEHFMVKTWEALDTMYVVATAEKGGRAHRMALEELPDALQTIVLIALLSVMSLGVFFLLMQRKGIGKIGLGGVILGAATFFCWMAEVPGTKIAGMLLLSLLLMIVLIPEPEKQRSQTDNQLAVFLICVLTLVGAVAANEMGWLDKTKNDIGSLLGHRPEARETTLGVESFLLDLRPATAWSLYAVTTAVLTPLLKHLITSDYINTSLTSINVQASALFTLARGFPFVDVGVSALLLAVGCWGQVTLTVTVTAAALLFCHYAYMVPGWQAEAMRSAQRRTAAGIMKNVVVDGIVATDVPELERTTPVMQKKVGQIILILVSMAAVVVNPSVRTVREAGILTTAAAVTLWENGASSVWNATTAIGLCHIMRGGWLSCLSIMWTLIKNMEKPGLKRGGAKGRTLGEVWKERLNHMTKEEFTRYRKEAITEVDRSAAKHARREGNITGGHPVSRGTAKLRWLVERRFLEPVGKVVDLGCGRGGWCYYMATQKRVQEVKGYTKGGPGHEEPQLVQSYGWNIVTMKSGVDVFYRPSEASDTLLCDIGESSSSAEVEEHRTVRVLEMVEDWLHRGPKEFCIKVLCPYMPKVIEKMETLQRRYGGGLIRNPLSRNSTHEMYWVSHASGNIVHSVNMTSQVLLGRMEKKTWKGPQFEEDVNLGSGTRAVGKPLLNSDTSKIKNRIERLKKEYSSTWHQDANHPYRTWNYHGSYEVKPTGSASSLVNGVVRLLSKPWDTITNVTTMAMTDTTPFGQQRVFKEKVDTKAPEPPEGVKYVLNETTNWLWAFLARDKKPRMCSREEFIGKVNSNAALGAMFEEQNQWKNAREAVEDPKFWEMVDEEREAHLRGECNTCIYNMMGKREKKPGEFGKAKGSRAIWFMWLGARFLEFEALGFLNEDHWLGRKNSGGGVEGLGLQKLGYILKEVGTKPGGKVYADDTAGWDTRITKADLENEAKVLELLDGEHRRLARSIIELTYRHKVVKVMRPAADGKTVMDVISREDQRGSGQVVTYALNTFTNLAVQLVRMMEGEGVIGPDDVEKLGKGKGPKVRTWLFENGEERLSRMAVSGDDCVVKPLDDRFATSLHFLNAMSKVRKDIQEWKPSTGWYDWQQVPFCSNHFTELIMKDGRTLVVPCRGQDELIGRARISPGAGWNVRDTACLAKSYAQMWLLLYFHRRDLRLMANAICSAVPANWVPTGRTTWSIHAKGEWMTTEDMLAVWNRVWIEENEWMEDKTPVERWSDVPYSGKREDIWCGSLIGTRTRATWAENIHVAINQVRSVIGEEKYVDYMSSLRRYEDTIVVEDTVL
smiles,measurement,setting,value
CCC(CC)N1C(=O)S/C(=C\c2ccc(C(=O)O)cc2)C1=O,inhibition,[1],40.7%
same,inhibition,dengue virus type 2 [2],11.2%
same,inhibition,dengue virus type 2 [3],inactive
CC(C)(C)CN1C(=O)S/C(=C\c2ccc(C(=O)N[C@@H](CCCNC(=N)N)C(=O)N[C@@H](CCCCN)C(=O)N[C@H](C(N)=O)c3ccccc3)cc2)C1=O,IC50,[4],580 nM
same,inhibition,[1],93.5%
same,inhibition,dengue virus type 2 [2],101%
same,IC50,Genome polyprotein [5],2030 nM
same,inhibition,[6],9.7%
O=C(O)c1ccc(/C=C2\SC(=O)N(CC34CC5CC(CC(C5)C3)C4)C2=O)cc1,inhibition,[1],inactive
same,inhibition,dengue virus type 2 [2],inactive
same,inhibition,dengue virus type 2 [3],inactive
CC(C)(C)CCN1C(=O)S/C(=C\c2ccc(C(=O)N[C@@H](CCCNC(=N)N)C(=O)N[C@@H](CCCCN)C(=O)N[C@H](C(N)=O)c3ccccc3)cc2)C1=O,IC50,[4],510 nM
same,inhibition,[1],98.9%
same,inhibition,dengue virus type 2 [2],101%
same,IC50,Genome polyprotein [5],1910 nM
same,inhibition,[6],9.7%
N=C(N)NCCC[C@H](NC(=O)c1ccc(/C=C2\SC(=O)N(C3CCCCC3)C2=O)cc1)C(=O)N[C@@H](CCCCN)C(=O)N[C@H](C(N)=O)c1ccccc1,IC50,[4],790 nM
same,inhibition,[1],98%
same,inhibition,dengue virus type 2 [2],101%
same,IC50,Genome polyprotein [5],1710 nM
same,inhibition,[6],9.5%
CCC(C)N1C(=O)S/C(=C\c2ccc(C(=O)N[C@@H](CCCNC(=N)N)C(=O)N[C@@H](CCCCN)C(=O)N[C@H](C(N)=O)c3ccccc3)cc2)C1=O (some centres undefined),IC50,[4],920 nM
same,inhibition,[1],92.8%
same,inhibition,dengue virus type 2 [2],102%
same,IC50,Genome polyprotein [5],2500 nM
same,inhibition,[6],38.9%
N=C(N)NCCC[C@H](NC(=O)c1ccc(/C=C2\SC(=O)N(CC34CC5CC(CC(C5)C3)C4)C2=O)cc1)C(=O)N[C@@H](CCCCN)C(=O)N[C@H](C(N)=O)c1ccccc1,IC50,[4],740 nM
same,inhibition,[1],107%
same,inhibition,dengue virus type 2 [2],102%
same,IC50,Genome polyprotein [5],1270 nM
same,inhibition,[6],6.6%
C#CCCCN1C(=O)S/C(=C\c2ccc(C(=O)N[C@@H](CCCNC(=N)N)C(=O)N[C@@H](CCCCN)C(=O)N[C@H](C(N)=O)c3ccccc3)cc2)C1=O,IC50,[4],850 nM
same,inhibition,[1],105%
same,inhibition,dengue virus type 2 [2],103%
same,IC50,Genome polyprotein [5],2750 nM
same,inhibition,[6],10.4%
CCC(CC)CN1C(=O)S/C(=C\c2ccc(C(=O)N[C@@H](CCCNC(=N)N)C(=O)N[C@@H](CCCCN)C(=O)N[C@H](C(N)=O)c3ccccc3)cc2)C1=O,IC50,[4],650 nM
same,inhibition,[1],99.2%
same,inhibition,dengue virus type 2 [2],100%
same,IC50,Genome polyprotein [5],1350 nM
same,inhibition,[6],8.7%
N=C(N)NCCC[C@H](NC(=O)c1ccc(/C=C2\SC(=O)N(CC3CCCCC3)C2=O)cc1)C(=O)N[C@@H](CCCCN)C(=O)N[C@H](C(N)=O)c1ccccc1,inhibition,[7],Active
same,IC50,[4],1050 nM
same,Ki,Genome polyprotein [8],820 nM
same,Ki,Genome polyprotein [9],1300 nM
same,inhibition,[1],99.6%
same,inhibition,dengue virus type 2 [2],99.3%
same,IC50,Genome polyprotein [5],750 nM
same,inhibition,[6],6.9%
C#CCN1C(=O)S/C(=C\c2ccc(C(=O)N[C@@H](CCCNC(=N)N)C(=O)N[C@@H](CCCCN)C(=O)N[C@H](C(N)=O)c3ccccc3)cc2)C1=O,IC50,[4],990 nM
same,inhibition,[1],93.1%
same,inhibition,dengue virus type 2 [2],99.2%
same,IC50,Genome polyprotein [5],2360 nM
same,inhibition,[6],10.9%
N=C(N)NCCC[C@H](NC(=O)c1ccc(/C=C2\SC(=O)N(CCC3CCCCC3)C2=O)cc1)C(=O)N[C@@H](CCCCN)C(=O)N[C@H](C(N)=O)c1ccccc1,IC50,[4],1920 nM
same,inhibition,[1],101%
same,inhibition,dengue virus type 2 [2],99.9%
same,IC50,Genome polyprotein [5],1130 nM
same,inhibition,[6],7.3%
CCC(CC)N1C(=O)S/C(=C\c2ccc(C(=O)N[C@@H](CCCNC(=N)N)C(=O)N[C@@H](CCCCN)C(=O)N[C@H](C(N)=O)c3ccccc3)cc2)C1=O,IC50,[4],740 nM
same,inhibition,[1],95%
same,inhibition,dengue virus type 2 [2],99.3%
same,IC50,Genome polyprotein [5],1120 nM
same,inhibition,[6],8%
CC(C)N1C(=O)S/C(=C\c2ccc(C(=O)N[C@@H](CCCNC(=N)N)C(=O)N[C@@H](CCCCN)C(=O)N[C@H](C(N)=O)c3ccccc3)cc2)C1=O,IC50,[4],470 nM
same,inhibition,[1],94.4%
same,inhibition,dengue virus type 2 [2],99.1%
same,IC50,Genome polyprotein [5],3590 nM
same,inhibition,[6],8.5%
O=C(O)c1ccc(/C=C2\SC(=O)N(CC3CCCC3)C2=O)cc1,inhibition,[1],32.4%
same,inhibition,dengue virus type 2 [2],15.9%
same,inhibition,dengue virus type 2 [3],inactive
CC(C)CN1C(=O)S/C(=C\c2ccc(C(=O)N[C@@H](CCCNC(=N)N)C(=O)N[C@@H](CCCCN)C(=O)N[C@H](C(N)=O)c3ccccc3)cc2)C1=O,IC50,[4],1010 nM
same,inhibition,[1],90.7%
same,inhibition,dengue virus type 2 [2],99.6%
same,IC50,Genome polyprotein [5],6240 nM
same,inhibition,[6],inactive
N=C(N)NCCC[C@H](NC(=O)c1ccc(/C=C2\SC(=O)N(C3CCC3)C2=O)cc1)C(=O)N[C@@H](CCCCN)C(=O)N[C@H](C(N)=O)c1ccccc1,IC50,[4],620 nM
same,inhibition,[1],95.3%
same,inhibition,dengue virus type 2 [2],100%
same,IC50,Genome polyprotein [5],1690 nM
same,inhibition,[6],4.7%
O=C(O)c1ccc(/C=C2\SC(=O)N(CC3CCCCC3)C2=O)cc1,inhibition,[1],35%
same,inhibition,dengue virus type 2 [2],23%
same,inhibition,dengue virus type 2 [3],inactive
N=C(N)NCCC[C@H](NC(=O)c1ccc(/C=C2\SC(=O)N(C3CCCCCC3)C2=O)cc1)C(=O)N[C@@H](CCCCN)C(=O)N[C@H](C(N)=O)c1ccccc1,IC50,[4],830 nM
same,inhibition,[1],101%
same,inhibition,dengue virus type 2 [2],100%
same,IC50,Genome polyprotein [5],2110 nM
same,inhibition,[6],11.5%
C#CCCN1C(=O)S/C(=C\c2ccc(C(=O)N[C@@H](CCCNC(=N)N)C(=O)N[C@@H](CCCCN)C(=O)N[C@H](C(N)=O)c3ccccc3)cc2)C1=O,IC50,[4],460 nM
same,inhibition,dengue virus type 2 [10],Active
same,Ki,[11],400 nM
same,Activity,dengue virus type 2 [12],Dose-dependent effect
same,inhibition,[1],97.8%
same,inhibition,dengue virus type 2 [2],99.9%
same,Ki,[13],100 nM
same,IC50,Genome polyprotein [5],2120 nM
same,Activity,dengue virus type 2 [14],inactive
same,inhibition,[6],13%
CC(C)CCN1C(=O)S/C(=C\c2ccc(C(=O)N[C@@H](CCCNC(=N)N)C(=O)N[C@@H](CCCCN)C(=O)N[C@H](C(N)=O)c3ccccc3)cc2)C1=O,IC50,[4],900 nM
same,inhibition,[1],95.4%
same,inhibition,dengue virus type 2 [2],100%
same,IC50,Genome polyprotein [5],1760 nM
same,inhibition,[6],7.3%
CC(C)N1C(=O)S/C(=C\c2ccc(C(=O)O)cc2)C1=O,inhibition,[1],34.8%
same,inhibition,dengue virus type 2 [2],16.3%
same,inhibition,dengue virus type 2 [3],inactive
N=C(N)NCCC[C@H](NC(=O)c1ccc(/C=C2\SC(=O)N(CC3CCCC3)C2=O)cc1)C(=O)N[C@@H](CCCCN)C(=O)N[C@H](C(N)=O)c1ccccc1,IC50,[4],850 nM
same,inhibition,[1],98.8%
same,inhibition,dengue virus type 2 [2],100%
same,IC50,Genome polyprotein [5],1010 nM
same,inhibition,[6],10.1%
CC(C)(C)CN1C(=O)S/C(=C\c2ccc(C(=O)O)cc2)C1=O,inhibition,[1],41.1%
same,inhibition,dengue virus type 2 [2],13.1%
same,inhibition,dengue virus type 2 [3],inactive
C#CCCN1C(=O)S/C(=C\c2ccc(C(=O)O)cc2)C1=O,inhibition,[1],20.8%
same,inhibition,dengue virus type 2 [2],inactive
same,inhibition,dengue virus type 2 [3],inactive
N=C(N)NCCC[C@H](NC(=O)c1ccc(/C=C2\SC(=O)N(CC3CCC3)C2=O)cc1)C(=O)N[C@@H](CCCCN)C(=O)N[C@H](C(N)=O)c1ccccc1,IC50,[4],780 nM
same,inhibition,[1],95.9%
same,inhibition,dengue virus type 2 [2],99.7%
same,IC50,Genome polyprotein [5],1390 nM
same,inhibition,[6],8%
